The record followed here is article PMC3288537 (ACS Chemical Biology, 2011).

The structures appear in SMILES notation.

What all share (format): biochemical
One test concerns the target VHR (Homo sapiens, UniProt P51452). Kind of test: Dose-response OMFP phosphatase assay, VHR. To be noted: read-out: IC50 VHR; OMFP substrate.
The next test has as its target T1, STEP (Homo sapiens, UniProt P54829).
T1 sequence (P54829 1-565): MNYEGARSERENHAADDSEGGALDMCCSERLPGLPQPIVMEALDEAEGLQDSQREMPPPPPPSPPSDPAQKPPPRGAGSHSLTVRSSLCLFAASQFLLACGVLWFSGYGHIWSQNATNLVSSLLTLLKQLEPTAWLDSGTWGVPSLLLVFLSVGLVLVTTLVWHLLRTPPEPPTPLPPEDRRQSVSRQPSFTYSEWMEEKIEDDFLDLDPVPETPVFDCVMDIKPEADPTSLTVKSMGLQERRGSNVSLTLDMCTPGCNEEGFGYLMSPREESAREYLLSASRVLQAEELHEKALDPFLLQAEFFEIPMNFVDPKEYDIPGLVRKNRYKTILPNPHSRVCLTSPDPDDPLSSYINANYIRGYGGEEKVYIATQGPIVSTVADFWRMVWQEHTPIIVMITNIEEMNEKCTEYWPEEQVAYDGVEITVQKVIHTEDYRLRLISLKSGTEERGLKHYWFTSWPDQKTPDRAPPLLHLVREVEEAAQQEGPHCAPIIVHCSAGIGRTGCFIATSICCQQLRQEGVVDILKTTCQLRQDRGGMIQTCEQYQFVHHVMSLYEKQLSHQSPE
Kind of test: Dose-response OMFP phosphatase assay, STEP. To be noted: read-out: IC50 STEP; OMFP substrate.

Another test has as its target T2, SHP2 (Homo sapiens, UniProt Q06124).
T2 sequence (Q06124 1-593): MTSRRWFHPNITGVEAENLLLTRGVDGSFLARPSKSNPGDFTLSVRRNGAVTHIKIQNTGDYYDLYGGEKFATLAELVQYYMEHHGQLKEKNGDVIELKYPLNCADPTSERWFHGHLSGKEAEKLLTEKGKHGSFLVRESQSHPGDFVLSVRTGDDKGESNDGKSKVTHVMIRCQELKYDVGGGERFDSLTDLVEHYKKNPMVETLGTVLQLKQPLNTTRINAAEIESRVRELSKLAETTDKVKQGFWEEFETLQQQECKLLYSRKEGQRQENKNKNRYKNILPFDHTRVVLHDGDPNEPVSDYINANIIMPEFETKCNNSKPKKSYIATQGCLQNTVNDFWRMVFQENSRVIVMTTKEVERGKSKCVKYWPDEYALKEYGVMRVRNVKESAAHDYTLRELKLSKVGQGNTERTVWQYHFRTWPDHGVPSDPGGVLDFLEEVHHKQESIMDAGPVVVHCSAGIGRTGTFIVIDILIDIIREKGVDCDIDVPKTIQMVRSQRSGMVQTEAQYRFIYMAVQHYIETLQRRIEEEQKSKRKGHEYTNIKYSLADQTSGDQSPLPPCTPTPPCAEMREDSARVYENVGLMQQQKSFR
Kind of test: Dose-response OMFP phosphatase assay, SHP2. To be noted: read-out: IC50 SHP2; OMFP substrate. The method in brief: (§1)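 Ten-point 2-fold dilution series of test compound prepared in DMSO. Fluorescence (ex 485/em 528 nm) read in kinetic mode over 10 min; progress-curve slopes taken as activity. IC50 by nonlinear regression (sigmoidal, variable slope).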

A further test deals with T3, CD45 (Homo sapiens, UniProt P08575).
T3 sequence (P08575 26-1306): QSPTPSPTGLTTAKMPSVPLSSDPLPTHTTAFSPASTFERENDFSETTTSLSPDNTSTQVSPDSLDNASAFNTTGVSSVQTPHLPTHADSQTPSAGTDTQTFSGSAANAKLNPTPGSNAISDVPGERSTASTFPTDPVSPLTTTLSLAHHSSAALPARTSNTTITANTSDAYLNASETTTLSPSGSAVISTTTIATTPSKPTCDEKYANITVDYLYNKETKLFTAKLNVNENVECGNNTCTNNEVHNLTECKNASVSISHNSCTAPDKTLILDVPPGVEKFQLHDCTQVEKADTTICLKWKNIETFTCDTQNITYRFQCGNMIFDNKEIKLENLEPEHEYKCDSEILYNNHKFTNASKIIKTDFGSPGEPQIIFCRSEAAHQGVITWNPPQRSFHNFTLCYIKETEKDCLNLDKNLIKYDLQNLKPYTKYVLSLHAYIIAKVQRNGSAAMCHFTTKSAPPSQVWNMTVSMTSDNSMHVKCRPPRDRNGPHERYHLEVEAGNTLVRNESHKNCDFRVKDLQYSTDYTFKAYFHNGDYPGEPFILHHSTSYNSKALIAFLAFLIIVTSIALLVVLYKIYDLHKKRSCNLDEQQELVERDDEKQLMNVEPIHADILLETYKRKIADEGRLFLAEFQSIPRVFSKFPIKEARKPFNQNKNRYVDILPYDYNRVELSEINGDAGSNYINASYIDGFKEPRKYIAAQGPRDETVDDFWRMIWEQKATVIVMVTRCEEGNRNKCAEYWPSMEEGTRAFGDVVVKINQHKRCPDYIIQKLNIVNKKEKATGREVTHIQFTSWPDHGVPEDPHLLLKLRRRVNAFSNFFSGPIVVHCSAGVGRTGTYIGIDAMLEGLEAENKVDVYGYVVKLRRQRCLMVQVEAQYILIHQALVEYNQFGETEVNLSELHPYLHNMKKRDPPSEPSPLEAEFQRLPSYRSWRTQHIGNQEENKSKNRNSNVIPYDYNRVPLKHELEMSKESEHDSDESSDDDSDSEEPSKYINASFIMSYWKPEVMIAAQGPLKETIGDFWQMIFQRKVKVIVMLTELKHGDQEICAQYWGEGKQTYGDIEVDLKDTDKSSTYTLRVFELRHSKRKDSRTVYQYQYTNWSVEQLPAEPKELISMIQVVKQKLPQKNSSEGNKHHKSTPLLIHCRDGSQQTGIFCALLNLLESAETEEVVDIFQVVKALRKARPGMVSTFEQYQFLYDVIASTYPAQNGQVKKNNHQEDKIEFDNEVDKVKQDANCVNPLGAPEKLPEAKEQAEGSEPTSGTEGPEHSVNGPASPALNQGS
The experiment in a line: Dose-response OMFP phosphatase assay, CD45. To be noted: read-out: IC50 CD45; OMFP substrate. In a few lines: as §1

Sequence of VHR (P51452 whole entry, species assumed): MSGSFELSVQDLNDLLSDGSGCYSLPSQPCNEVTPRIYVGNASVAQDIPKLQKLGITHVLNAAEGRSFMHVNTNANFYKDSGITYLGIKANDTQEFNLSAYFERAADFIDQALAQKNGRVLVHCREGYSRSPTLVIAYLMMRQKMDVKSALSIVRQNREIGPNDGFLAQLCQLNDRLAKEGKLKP

Take `O=C(O)c1ccccc1-c1ccc(/C=c2\sc3nc4cc(Br)cnc4n3c2=O)o1` [Compound 1]: the IC50 on VHR was found to be 1900 nM; on STEP, 6300 nM; at SHP2, 1100 nM; on CD45 it was 3100 nM.

The term IC50 denotes the concentration that gives 50% inhibition.
